ChEMBL document CHEMBL4316599, “Synthesis, in vitro and in vivo biological evaluation of substituted 3-(5-imidazo[2,1-b]thiazolylmethylene)-2-indolinones as new potent anticancer agents” (Eur J Med Chem, 2019)
Activity calls are given as the source filed them. No cut-off for these calls is given here.

Experiments:
K562 [1] = test: Cytotoxicity against human K562 cells after 48 hrs by SRB assay; assay type: functional, cell-based
K562 [2] = test: Cell cycle arrest in human K562 cells assessed as mitotic index at 10 times IC50 by Giemsa staining-based assay (reference value: 3%); assay type: functional
B16-BL6 = test: Antitumor activity mouse B16-BL6 cells implanted in C57BL/6 mouse assessed tumor growth inhibition at 30 mg/kg, ip dosed every other day for 18 days relative to control; assay type: functional; details: 432 h, read-out: TGI
Summary of the method: (§1)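 Syngeneic allograft: C57BL/6 mice, six weeks old, given 2.5×10^5 BL6-B16 or E0771 cells subcutaneously in the dorsolateral flank in PBS. Dosing began at about 100 mm³. Test compound or reference was given intraperitoneally every other day in 50 μL DMSO, with DMSO vehicle controls. Tumor volume was compared with the vehicle group, 5 animals per group, mean ± SEM, by 2-way ANOVA with Bonferroni correction.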

K562 [3] = test: Cell cycle arrest in human K562 cells assessed as mitotic index at IC50 by Giemsa staining-based assay (reference value: 3%); assay type: functional
K562 [4] = test: Cytotoxicity against human K562 cells after 16 hrs by SRB assay; details: K562, 16 h
K562 [5] = test: Cell cycle arrest in human K562 cells assessed as mitotic index at 5 times IC50 by Giemsa staining-based assay (reference value: 3%); assay type: functional
E0771 = test: Antitumor activity mouse E0771 cells implanted in C57BL/6 mouse assessed tumor growth inhibition at 30 mg/kg, ip dosed every other day for 20 days relative to control; assay type: functional; details: 480 h, read-out: TGI; summary of the method: as §1
HT-29 [6] = test: Cell cycle arrest in human HT-29 cells assessed as reduction in accumulation of cells at S phase up to 1000 nM after 24 hrs by propidium iodide staining-based flow cytometric analysis; assay type: functional
Summary of the method: (§2)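 Cells exposed to a range of concentrations for 24 h (HeLa at 5×10^5 cells), then fixed in ice-cold 70% ethanol. Lysis buffer with RNase A and 0.1% Triton X-100 was applied before PI staining. DNA content was read by flow cytometry and G1/S/G2/M fractions taken from DNA histograms. Mean ± SEM of two independent experiments.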

Tubulin (Bos taurus) [7] = biological target: T1, Tubulin (Bos taurus) (UniProt Q6B856+Q862L2+Q862F3); test: Inhibition of [3H]colchicine binding to bovine brain tubulin at 50 uM after 20 mins relative to control
Summary of the method: (§3)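 Reaction mixtures held 1 μM tubulin, 5 μM [³H]colchicine and test compound at 5 or 50 μM. Read-out was percent inhibition of colchicine binding.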

[8] = Cytotoxicity against human COLON cells after 48 hrs by SRB assay; assay type: functional
Summary of the method: (§4)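 NCI-60 screen: single-dose pass at 10^-5 M, then a five-concentration assay from 10^-9 to 10^-4 M (highest 100 μM). Exposure was 48 h under standard NCI protocols. GI50, TGI and LC50 were derived per cell line and averaged by subpanel. Repeated tests are the mean of two experiments.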

Tubulin (Bos taurus) [9] = biological target: T1, Tubulin (Bos taurus); test: Inhibition of [3H]colchicine binding to bovine brain tubulin at 5 uM after 20 mins relative to control; summary of the method: as §3
Breast carcinoma cell = test: Cytotoxicity against human breast cancer cells after 48 hrs by SRB assay; assay type: functional; summary of the method: as §4
Melanoma cell line = test: Cytotoxicity against human melanoma cells after 48 hrs by SRB assay; assay type: functional; summary of the method: as §4
HeLa [10] = test: Cell cycle arrest in human HeLa cells assessed as accumulation of cells at G2/M phase after 24 hrs by propidium iodide staining-based flow cytometric analysis; assay type: functional; summary of the method: as §2
HeLa [11] = test: Induction of apoptosis in human HeLa cells assessed as decrease in Bcl-2 levels at 50 to 250 nM after 24 hrs by Western blot analysis; assay type: functional, cell-based
Summary of the method: (§5)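 HeLa cells treated 24 h, washed in ice-cold PBS and lysed on ice 30 min. Lysates were spun at 15000 x g, 4 °C. 10 µg protein run on SDS-PAGE and blotted to PVDF. Blots were blocked in 5% BSA overnight at 4 °C and probed 2 h at room temperature. Detection by HRP-secondary and ECL, with bands normalized to β-actin as fold of untreated. Three independent experiments, one-way ANOVA/Dunnett.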

HeLa [12] = test: Induction of apoptosis in human HeLa cells assessed as increase in caspase-9 activity at 50 to 250 nM after 24 hrs by Western blot analysis; assay type: functional, cell-based; summary of the method: as §5
A549 [13] = test: Induction of apoptosis in human A549 cells at 100 nM after 24 to 48 hrs by Annexin V-FITC/propidium iodide staining-based flow cytometric analysis; assay type: functional, cell-based
Summary of the method: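 A549 cells treated 24 or 48 h at 12.5–100 nM, then double-stained with annexin-V-FITC and PI. Phosphatidylserine exposure was read by flow cytometry. Mean ± SEM of three independent experiments.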

HeLa [14] = test: Cell cycle arrest in human HeLa cells assessed as reduction in accumulation of cells at G1 phase up to 1000 nM after 24 hrs by propidium iodide staining-based flow cytometric analysis; assay type: functional; summary of the method: as §2
Prostatic carcinoma cell = test: Cytotoxicity against human prostate cancer cells after 48 hrs by SRB assay; assay type: functional; summary of the method: as §4
Renal cancer cell line = test: Cytotoxicity against human renal cancer cells after 48 hrs by SRB assay; assay type: functional; summary of the method: as §4
HeLa [15] = test: Induction of ROS generation in human HeLa cells at 250 nM after 12 to 24 hrs by H2-DCFDA staining-based assay; assay type: functional, cell-based
Summary of the method: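 HeLa cells treated 6, 12, 24 or 48 h, then loaded with H2-DCFDA and analysed by flow cytometry for ROS. Mean ± SEM of three independent experiments, compared against control.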

HeLa [16] = test: Cell cycle arrest in human HeLa cells assessed as decrease in p-cdc25c expression at 50 to 250 nM after 24 hrs by Western blot analysis; assay type: functional, cell-based; summary of the method: as §5
HeLa [17] = test: Cell cycle arrest in human HeLa cells assessed as reduction in accumulation of cells at S phase up to 1000 nM after 24 hrs by propidium iodide staining-based flow cytometric analysis; assay type: functional; summary of the method: as §2
HeLa [18] = test: Induction of apoptosis in human HeLa cells assessed as decrease in Mcl-1 levels at 50 to 250 nM after 24 hrs by Western blot analysis; assay type: functional, cell-based; summary of the method: as §5
Leukemia cell = test: Cytotoxicity against human leukemia cells after 48 hrs by SRB assay; assay type: functional; summary of the method: as §4
A549 [19] = test: Cell cycle arrest in human A549 cells assessed as reduction in accumulation of cells at S phase up to 600 nM after 24 hrs by propidium iodide staining-based flow cytometric analysis; assay type: functional; summary of the method: as §2
HeLa [20] = test: Induction of mitochondrial membrane depolarization in human HeLa cells at 250 to 500 nM after 6 to 48 hrs by JC-1 staining-based assay; assay type: functional, cell-based; details: TDE = time-dependent effect
Summary of the method: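 HeLa cells treated at 250-500 nM for 6, 12, 24 or 48 h, then stained with JC-1. Percentage of cells with low mitochondrial membrane potential measured by flow cytometry. Mean ± SEM of three independent experiments.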

Tubulin = Tubulin (Bos taurus, UniProt Q6B856+Q862L2+Q862F3); test: Inhibition of bovine brain tubulin polymerization after 20 mins by spectrophotometric analysis
Summary of the method: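 Bovine brain tubulin (10 μM) in glutamate buffer preincubated with varying compound levels at 30 °C, then chilled to 0 °C. GTP added to 0.4 mM final, then warmed to 30 °C. Assembly followed by turbidity at 350 nm. IC50 is the concentration halving the extent of assembly after 20 min.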

CNS carcinoma cell = test: Cytotoxicity against human CNS cancer cells after 48 hrs by SRB assay; assay type: functional; summary of the method: as §4
HeLa [21] = test: Induction of apoptosis in human HeLa cells assessed as increase in caspase-3 activity at 50 to 250 nM after 24 hrs by Western blot analysis; assay type: functional, cell-based; summary of the method: as §5
A549 [22] = test: Cell cycle arrest in human A549 cells assessed as accumulation of cells at G2/M phase after 24 hrs by propidium iodide staining-based flow cytometric analysis; assay type: functional; summary of the method: as §2
NSCLC = test: Cytotoxicity against human NSCLC cells after 48 hrs by SRB assay; assay type: functional; summary of the method: as §4
HT-29 [23] = test: Cell cycle arrest in human HT-29 cells assessed as accumulation of cells at G2/M phase after 24 hrs by propidium iodide staining-based flow cytometric analysis; assay type: functional; summary of the method: as §2
[24] = Cytotoxicity against human PHA-stimulated PBL after 72 hrs by MTT assay; assay type: cell-based; details: PHA-stimulated peripheral blood lymphocytes (PBL)
Summary of the method: (§6)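 Lymphocytes from healthy donors were isolated on a Lymphoprep gradient and held overnight in RPMI-1640 with 10% FBS. Non-adherent cells were set at 5×10^5 cells/mL, either resting or stimulated with 2.5 μg/mL PHA. Cells were exposed to a range of compound concentrations for 72 h and viability read by MTT. GI50 is the mean ± SEM of three separate experiments.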

[25] = Cytotoxicity against human PBL after 72 hrs by MTT assay; assay type: cell-based; details: peripheral blood lymphocytes (PBL); summary of the method: as §6
HT-29 [26] = test: Cell cycle arrest in human HT-29 cells assessed as reduction in accumulation of cells at G1 phase up to 1000 nM after 24 hrs by propidium iodide staining-based flow cytometric analysis; assay type: functional; summary of the method: as §2
A549 [27] = test: Cell cycle arrest in human A549 cells assessed as reduction in accumulation of cells at G1 phase up to 600 nM after 24 hrs by propidium iodide staining-based flow cytometric analysis; assay type: functional; summary of the method: as §2
Ovarian carcinoma cell = test: Cytotoxicity against human ovarian cancer cells after 48 hrs by SRB assay; assay type: functional; summary of the method: as §4
[28] = read-out: LC50 (the source's name)

For COc1ccc(/C=C\c2cc(OC)c(OC)c(OC)c2)cc1O [COMBRETASTATIN A4], the Activity (K562 [1]) was “Dose-dependent effect”, the Activity (K562 [2]) was 61% and the inhibition in vivo at 30 mg/kg (B16-BL6) was 16 to 18%. The Activity (K562 [3]) was 15%, the IC50 (K562 [4]) was 0.004 µM and the Activity (K562 [5]) was 32%. For the same compound, the inhibition in vivo at 30 mg/kg (E0771) was 30.9%.

With O=C1Nc2c(ccc3ccccc23)/C1=C\c1c(-c2cccnc2)nc2sccn12 the Activity (HT-29 [6]) was “Active”, the inhibition (Tubulin (Bos taurus) [7]) was 56% and the GI50 [8] was 0.15 µM. The TGI [8] was 9.42 µM, the CC50 [8, 28] was 49 µM and the inhibition (Tubulin (Bos taurus) [9]) was 31%. It also gave a GI50 (Breast carcinoma cell) of 0.26 µM, an LC50 (concentration killing 50% of cells) (Breast carcinoma cell) of 70.8 µM and a TGI (Breast carcinoma cell) of 20.1 µM. The GI50 (Melanoma cell line) was 1.65 µM, the TGI (Melanoma cell line) was 17.6 µM and the CC50 (Melanoma cell line; [28]) was 66.5 µM. For the same compound, the Activity (K562 [1]) was “Dose-dependent effect”, the Activity (K562 [2]) was 78% and the Activity (HeLa [10]) was “Dose-dependent effect”. For the same compound, the Activity (HeLa [11]) was “Active”, the Activity (HeLa [12]) was “Active” and the Activity (A549 [13]) was “Active”. The Activity (HeLa [14]) was “Active”, the GI50 (Prostatic carcinoma cell) was 0.1 µM and the TGI (Prostatic carcinoma cell) was 11.1 µM. It also gave a CC50 (Prostatic carcinoma cell; [28]) of 33.4 µM, a GI50 (Renal cancer cell line) of 1.24 µM and an LC50 (50% lethal concentration) (Renal cancer cell line) of 49.2 µM. The TGI (Renal cancer cell line) was 15.9 µM, the Activity (HeLa [15]) was “Active” and the Activity (HeLa [16]) was “Active”. For the same compound, the Activity (HeLa [17]) was “Active”, the Activity (HeLa [18]) was “Active” and the Activity (K562 [3]) was 22%. For the same compound, the IC50 (K562 [4]) was 0.2 µM, the GI50 (Leukemia cell) was 0.11 µM and the TGI (Leukemia cell) was 46.4 µM. The Activity (A549 [19]) was “Active”, the Activity (HeLa [20]) was “Tde” and the IC50 (Tubulin) was 2.2 µM. It also gave a GI50 (CNS carcinoma cell) of 1.16 µM, a TGI (CNS carcinoma cell) of 13.9 µM and a CC50 (CNS carcinoma cell; [28]) of 47.5 µM. For the same compound, the Activity (HeLa [21]) was “Active”, the Activity (A549 [22]) was “Dose-dependent effect” and the GI50 (NSCLC) was 1.78 µM. The LC50 (NSCLC) was 61.7 µM, the TGI (NSCLC) was 16.2 µM and the Activity (HT-29 [23]) was “Dose-dependent effect”. The GI50 at 72 h [24] was 2.5 µM, the GI50 at 72 h [25] was 3.1 µM and the Activity (HT-29 [26]) was “Active”. The Activity (A549 [27]) was “Active”, the GI50 (Ovarian carcinoma cell) was 1.21 µM and the LC50 (50% lethal concentration) (Ovarian carcinoma cell) was 41.2 µM. It also gave a TGI (Ovarian carcinoma cell) of 12.3 µM and an Activity (K562 [5]) of 64%.
